Data from ChEMBL document CHEMBL5724801, “EUbOPEN Chemogenomics Library - Multiplex” (2024).
Values joined by “and” are separate entries in the source; they are usually repeats but may differ in a detail not shown here. Identical values can stand only once.

Test system: HEK-293T
Assay: Multiplex assay against HEK293T
Type: toxicity, cell-based
Conditions: human
Method in brief: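 Hoechst33342, BioTracker Green Microtubule Cytoskeleton Dye, MitoTracker Red and Annexin V Alexa Fluor 680 were added to live cells at seeding, and imaging on a CQ1 microscope at 37°C and 5% CO2 followed compound addition. Gating by CellPathfinder machine learning separated cells into Hoechst high-intensity objects or normal cells, then normal cells into healthy, pyknosed or fragmented nuclei, then pyknosed cells into mitotic or apoptotic. Per cents of healthy-nucleus cells are reported for the tubulin, mitochondrial-mass and membrane-permeability phenotypes.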

[1] = 12 h, 1 µM, compound concentration 1 uM
[2] = 12 h, 10 µM, compound concentration 10 uM
[3] = 24 h, 1 µM, compound concentration 1 uM
[4] = 24 h, 10 µM, compound concentration 10 uM
[5] = 48 h, 1 µM, compound concentration 1 uM
[6] = 48 h, 10 µM, compound concentration 10 uM

Cl.Clc1ccc2nsnc2c1NC1=NCCN1 [TIZANIDINE HYDROCHLORIDE]
Population Apoptotic (%) [1]: 39% and 44%
Population Fragmented Nuclei (%) [1]: 9% and 2%
Population Healthy Nuclei (%) [1]: 80% and 83%
Population Hoechst High Intensity Objects (%) [1]: 8% and 9%
Population Membrane Permeable-Phenotype (%) [1]: 0%
Population Mitochondria Different-Phenotype (%) [1]: 36% and 62%
Population Mitotic Cells (%) [1]: 60% and 55%
Population Normal (%) [1]: 91% and 90%
Population Pyknosed Nuclei (%) [1]: 9% and 13%
Population Tubulin-Different-Phenotype (%) [1]: 26% and 20%
Total Cell Count [1]: 474 and 373
Population Apoptotic (%) [2]: 30% and 46%
Population Fragmented Nuclei (%) [2]: 9% and 7%
Population Healthy Nuclei (%) [2]: 80% and 79%
Population Hoechst High Intensity Objects (%) [2]: 6% and 4%
Population Membrane Permeable-Phenotype (%) [2]: 0%
Population Mitochondria Different-Phenotype (%) [2]: 45% and 67%
Population Mitotic Cells (%) [2]: 70% and 53%
Population Normal (%) [2]: 93% and 95%
Population Pyknosed Nuclei (%) [2]: 9% and 13%
Population Tubulin-Different-Phenotype (%) [2]: 32% and 27%
Total Cell Count [2]: 450 and 343
Population Apoptotic (%) [3]: 32% and 45%
Population Fragmented Nuclei (%) [3]: 11% and 10%
Population Healthy Nuclei (%) [3]: 79% and 80%
Population Hoechst High Intensity Objects (%) [3]: 4% and 5%
Population Membrane Permeable-Phenotype (%) [3]: 0%
Population Mitochondria Different-Phenotype (%) [3]: 20% and 38%
Population Mitotic Cells (%) [3]: 67% and 54%
Population Normal (%) [3]: 95% and 94%
Population Pyknosed Nuclei (%) [3]: 8%
Population Tubulin-Different-Phenotype (%) [3]: 17% and 15%
Total Cell Count [3]: 597 and 434
Population Apoptotic (%) [4]: 32% and 29%
Population Fragmented Nuclei (%) [4]: 11% and 10%
Population Healthy Nuclei (%) [4]: 78% and 81%
Population Hoechst High Intensity Objects (%) [4]: 5% and 6%
Population Membrane Permeable-Phenotype (%) [4]: 1% and 0%
Population Mitochondria Different-Phenotype (%) [4]: 23% and 46%
Population Mitotic Cells (%) [4]: 67% and 70%
Population Normal (%) [4]: 94% and 93%
Population Pyknosed Nuclei (%) [4]: 9% and 7%
Population Tubulin-Different-Phenotype (%) [4]: 18%
Total Cell Count [4]: 621 and 443
Population Apoptotic (%) [5]: 17% and 33%
Population Fragmented Nuclei (%) [5]: 16% and 14%
Population Healthy Nuclei (%) [5]: 77% and 79%
Population Hoechst High Intensity Objects (%) [5]: 2% and 3%
Population Membrane Permeable-Phenotype (%) [5]: 3% and 1%
Population Mitochondria Different-Phenotype (%) [5]: 13% and 19%
Population Mitotic Cells (%) [5]: 82% and 66%
Population Normal (%) [5]: 97% and 96%
Population Pyknosed Nuclei (%) [5]: 6%
Population Tubulin-Different-Phenotype (%) [5]: 10% and 7%
Total Cell Count [5]: 1005 and 661
Population Apoptotic (%) [6]: 24% and 25%
Population Fragmented Nuclei (%) [6]: 19% and 13%
Population Healthy Nuclei (%) [6]: 74% and 81%
Population Hoechst High Intensity Objects (%) [6]: 3% and 5%
Population Membrane Permeable-Phenotype (%) [6]: 1%
Population Mitochondria Different-Phenotype (%) [6]: 13% and 23%
Population Mitotic Cells (%) [6]: 75%
Population Normal (%) [6]: 96% and 94%
Population Pyknosed Nuclei (%) [6]: 5% and 4%
Population Tubulin-Different-Phenotype (%) [6]: 10% and 19%
Total Cell Count [6]: 995 and 600

Cl.Clc1cc2cc(c1)-c1cnn3ccc(nc13)NCCOCCO2
Population Apoptotic (%) [1]: 7.52% and 9.38%
Population Fragmented Nuclei (%) [1]: 1.41% and 6.41%
Population Hoechst High Intensity Objects (%) [1]: 0%
Population Membrane Permeable-Phenotype (%) [1]: 0.46% and 0%
Population Mitochondria Different-Phenotype (%) [1]: 39.63% and 22.22%
Population Mitotic Cells (%) [1]: 92.48% and 90.62%
Population Normal (%) [1]: 100%
Population Pyknosed Nuclei (%) [1]: 37.46% and 82.05%
Total Cell Count [1]: 355 and 156
Population Apoptotic (%) [2]: 20.33% and 8.33%
Population Fragmented Nuclei (%) [2]: 2.02% and 1.83%
Population Healthy Nuclei (%) [2]: 56.57% and 25%
Population Hoechst High Intensity Objects (%) [2]: 0% and 0.61%
Population Membrane Permeable-Phenotype (%) [2]: 1.19% and 2.44%
Population Mitochondria Different-Phenotype (%) [2]: 35.71% and 26.83%
Population Mitotic Cells (%) [2]: 79.67% and 91.67%
Population Normal (%) [2]: 100% and 99.39%
Population Pyknosed Nuclei (%) [2]: 41.41% and 73.17%
Total Cell Count [2]: 297 and 165
Population Apoptotic (%) [3]: 18.58% and 9.43%
Population Fragmented Nuclei (%) [3]: 0.93% and 4.73%
Population Hoechst High Intensity Objects (%) [3]: 0%
Population Membrane Permeable-Phenotype (%) [3]: 1.19% and 0%
Population Mitochondria Different-Phenotype (%) [3]: 17.58% and 22.86%
Population Mitotic Cells (%) [3]: 81.42% and 90.57%
Population Normal (%) [3]: 100%
Population Tubulin-Different-Phenotype (%) [3]: 11.16% and 5.71%
Population Apoptotic (%) [4]: 25.26% and 16.38%
Population Fragmented Nuclei (%) [4]: 2.17% and 2.23%
Population Healthy Nuclei (%) [4]: 72.01% and 32.96%
Population Hoechst High Intensity Objects (%) [4]: 0%
Population Membrane Permeable-Phenotype (%) [4]: 0.75% and 0%
Population Mitochondria Different-Phenotype (%) [4]: 30.19% and 10.17%
Population Mitotic Cells (%) [4]: 74.74% and 83.62%
Population Normal (%) [4]: 100%
Population Pyknosed Nuclei (%) [4]: 25.82% and 64.8%
Population Tubulin-Different-Phenotype (%) [4]: 9.81% and 5.08%
Total Cell Count [4]: 368 and 179
Population Fragmented Nuclei (%) [5]: 3.48% and 1.96%
Population Healthy Nuclei (%) [5]: 87.01% and 64.71%
Population Hoechst High Intensity Objects (%) [5]: 0% and 0.97%
Population Membrane Permeable-Phenotype (%) [5]: 5.92% and 3.03%
Population Mitochondria Different-Phenotype (%) [5]: 15.1% and 25%
Population Mitotic Cells (%) [5]: 97.71% and 83.82%
Population Normal (%) [5]: 100% and 99.03%
Population Apoptotic (%) [6]: 16.05% and 15.07%
Population Fragmented Nuclei (%) [6]: 3.95% and 2.66%
Population Healthy Nuclei (%) [6]: 86.64% and 69.58%
Population Hoechst High Intensity Objects (%) [6]: 0.12% and 0.75%
Population Membrane Permeable-Phenotype (%) [6]: 3.08% and 0%
Population Mitochondria Different-Phenotype (%) [6]: 26.54% and 19.13%
Population Mitotic Cells (%) [6]: 83.95% and 84.93%
Population Normal (%) [6]: 99.88% and 99.25%
Population Pyknosed Nuclei (%) [6]: 9.41% and 27.76%

Cc1ccc(F)cc1C(=O)Nc1ccc(C(=O)N2Cc3cccn3Cc3ccccc32)c(Cl)c1 [LIXIVAPTAN]
Population Apoptotic (%) [1]: 36% and 40%
Population Fragmented Nuclei (%) [1]: 5% and 6%
Population Healthy Nuclei (%) [1]: 83% and 74%
Population Hoechst High Intensity Objects (%) [1]: 7% and 5%
Population Membrane Permeable-Phenotype (%) [1]: 0%
Population Mitochondria Different-Phenotype (%) [1]: 45% and 57%
Population Mitotic Cells (%) [1]: 63% and 60%
Population Normal (%) [1]: 92% and 94%
Population Pyknosed Nuclei (%) [1]: 10% and 19%
Population Tubulin-Different-Phenotype (%) [1]: 38% and 32%
Total Cell Count [1]: 486 and 335
Population Apoptotic (%) [2]: 46% and 50%
Population Fragmented Nuclei (%) [2]: 6%
Population Healthy Nuclei (%) [2]: 70% and 67%
Population Hoechst High Intensity Objects (%) [2]: 10% and 6%
Population Membrane Permeable-Phenotype (%) [2]: 0% and 1%
Population Mitochondria Different-Phenotype (%) [2]: 75% and 81%
Population Mitotic Cells (%) [2]: 53% and 50%
Population Normal (%) [2]: 89% and 93%
Population Pyknosed Nuclei (%) [2]: 22% and 25%
Population Tubulin-Different-Phenotype (%) [2]: 78% and 67%
Total Cell Count [2]: 339 and 357
Population Apoptotic (%) [3]: 30% and 36%
Population Fragmented Nuclei (%) [3]: 9% and 10%
Population Healthy Nuclei (%) [3]: 77% and 76%
Population Hoechst High Intensity Objects (%) [3]: 5% and 7%
Population Membrane Permeable-Phenotype (%) [3]: 0%
Population Mitochondria Different-Phenotype (%) [3]: 30% and 42%
Population Mitotic Cells (%) [3]: 69% and 63%
Population Normal (%) [3]: 94% and 92%
Population Pyknosed Nuclei (%) [3]: 13%
Population Tubulin-Different-Phenotype (%) [3]: 24% and 22%
Total Cell Count [3]: 595 and 423
Population Apoptotic (%) [4]: 37% and 58%
Population Fragmented Nuclei (%) [4]: 5% and 8%
Population Healthy Nuclei (%) [4]: 69% and 72%
Population Hoechst High Intensity Objects (%) [4]: 7% and 6%
Population Membrane Permeable-Phenotype (%) [4]: 0%
Population Mitochondria Different-Phenotype (%) [4]: 74% and 78%
Population Mitotic Cells (%) [4]: 62% and 41%
Population Normal (%) [4]: 92% and 93%
Population Pyknosed Nuclei (%) [4]: 24% and 19%
Population Tubulin-Different-Phenotype (%) [4]: 71% and 69%
Total Cell Count [4]: 392 and 401
Population Apoptotic (%) [5]: 22% and 17%
Population Fragmented Nuclei (%) [5]: 12%
Population Healthy Nuclei (%) [5]: 80%
Population Hoechst High Intensity Objects (%) [5]: 2% and 4%
Population Membrane Permeable-Phenotype (%) [5]: 0%
Population Mitochondria Different-Phenotype (%) [5]: 19% and 24%
Population Mitotic Cells (%) [5]: 77% and 82%
Population Normal (%) [5]: 97% and 95%
Population Pyknosed Nuclei (%) [5]: 6% and 7%
Population Tubulin-Different-Phenotype (%) [5]: 17% and 21%
Total Cell Count [5]: 995 and 643
Population Apoptotic (%) [6]: 43% and 46%
Population Fragmented Nuclei (%) [6]: 9% and 11%
Population Healthy Nuclei (%) [6]: 74%
Population Hoechst High Intensity Objects (%) [6]: 7% and 8%
Population Membrane Permeable-Phenotype (%) [6]: 0%
Population Mitochondria Different-Phenotype (%) [6]: 72% and 71%
Population Mitotic Cells (%) [6]: 56% and 53%
Population Normal (%) [6]: 92% and 91%
Population Pyknosed Nuclei (%) [6]: 16% and 14%
Population Tubulin-Different-Phenotype (%) [6]: 69% and 59%
Total Cell Count [6]: 489 and 437
